In ChEMBL document CHEMBL5104206, “Oleic amide derivatives as small molecule stimulators of the human proteasome's core particle” (RSC Med Chem, 2022):
The source made the active and inactive calls. The calls are words filed in the database; no cut-off is given here.

How the values were obtained:
[1] = target: T1, 20S proteasome (Homo sapiens) (UniProt P49721+P20618+P28074+P28062+P28065+P28072+P25786+P25787+P25788+P25789+P28066+P60900+O14818+Q8TAA3+P40306+A5LHX3+P49720+P28070+Q99436); experiment: Stimulation of human 20S proteasome assessed as increase in proteasome activity at 25 uM and measured upto 60 mins using FRET peptide as substrate by FRET assay relative to control; format: protein-complex assay; conditions: filed as activator
Outline: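 Purified 20S CP (5 nM) with 20 µM FRET peptide reporter in Tris-HCl (50 mM, pH 7.63), 2% DMSO, 25 µL. Controls were reporter alone and basal enzyme with DMSO, in triplicate. Read at 37 °C, ex 335/em 493 nm, every 2 min for 60 min. Rate taken as slope of linear portion.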

[2] = target: T2, Proteasome Macropain subunit MB1 (Homo sapiens) (UniProt P28074); experiment: Stimulation of human 20S proteasome beta 5 subunit in human HEK-293T cells assessed as increase in proteasome activity at 6.25 to 25 uM preincubated for 2 hrs followed by Me4BodipyFL-Ahx3Leu3VS proteasome probe addition and measured after 1 hrs by SDS-PAGE analysis; format: cell-based; conditions: filed as activator, dose 6.25-25 µM
T2 sequence (whole entry): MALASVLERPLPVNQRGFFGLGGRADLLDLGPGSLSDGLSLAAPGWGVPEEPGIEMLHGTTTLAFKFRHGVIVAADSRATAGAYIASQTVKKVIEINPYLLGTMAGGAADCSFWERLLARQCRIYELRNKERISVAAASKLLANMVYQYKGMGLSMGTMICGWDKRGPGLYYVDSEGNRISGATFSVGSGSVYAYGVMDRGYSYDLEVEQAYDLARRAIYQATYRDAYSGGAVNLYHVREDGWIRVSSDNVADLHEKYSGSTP
Outline: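 Treated 2 h in fresh medium, DMSO control 0.5%, then 1 µM Me4BodipyFL-Ahx3Leu3VS probe added. Cells lysed in M-PER with protease inhibitors. 50 µg protein run on 4–15% SDS-PAGE, in-gel fluorescence scanned at 488 nm. Band densities quantified, triplicate.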

[3] = target: T1, 20S proteasome (Homo sapiens); experiment: Activation of human 20S proteasome mediated degradation of alpha-synuclein assessed as amount of alpha-synuclein remaining at 25 uM and incubated for 2 hrs by Coomassie staining based SDS-PAGE analysis; format: protein-complex assay; conditions: filed as activator
Outline: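 Human 20S CP (5 nM final) with α-Syn monomer (400 ng) in Tris-HCl (50 mM, pH 7.6), 2% DMSO, 18 µL total, 2 h at 37 °C, triplicate. Mixed on ice before incubation. Stopped in SDS loading buffer at 95 °C 5 min. Run on 4–15% SDS-PAGE, Coomassie stained, band intensity normalized to α-Syn without 20S CP.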

HEK-293T = experiment: Cytotoxicity against human HEK-293T cells assessed as reduction in cell viability at 6.25 to 25 uM incubated for 24 hrs by CellTiter Glo viability assay; format: toxicity, cell-based; conditions: dose 6.25-25 µM
Outline: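 HEK-293T seeded at 5000 cells/well, attached overnight, medium refreshed. Compound in DMSO added in triplicate, 1% final DMSO, 24 h. Plate equilibrated to room temperature 30 min before CellTiter-Glo reagent, shaken 10 min, signal stabilized 10 min. Luminescence read.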

Compound `CCCCCCCC/C=C\CCCCCCCC(=O)N[C@@H](C)c1ccccc1` has an Activity [1] of 195%.
`CCCCCCCC/C=C\CCCCCCCC(=O)N[C@H](C)c1ccccc1` showed an Activity [1] of 225%.
`CCCCCCCC/C=C\CCCCCCCC(=O)NC1CCCCCCC1` was tested, and the Activity [1] was 148%.
For `CCCCCCCC/C=C\CCCCCCCC(=O)NCC(C)C`, the Activity [1] was 139%.
`CCCCCCCC/C=C\CCCCCCCC(=O)NCc1cccc(C)c1` gave an Activity [1] of 183%.
With `CCCCCCCC/C=C\CCCCCCCC(=O)NCc1ccc(C(C)(C)C)cc1` the Activity [1] was 106%.
`CCCCCCCC/C=C\CCCCCCCC(=O)Nc1ccc(Cl)cc1` showed an Activity [1] of 144%.
In the case of `CCCCCCCC/C=C\CCCCCCCC(=O)NCc1ccc(C(F)(F)F)cc1`, the Activity [1] is reported as 92%.
For `CCCCCCCC/C=C\CCCCCCCC(=O)NCc1ccccc1`, the Activity [1] was 208%.
Work on `CCCCCCCC/C=C\CCCCCCCC(=O)NCc1ccc(Cl)cc1` yielded an Activity [1] of 138%.
In the case of `CCCCCCCC/C=C\CCCCCCCC(=O)NC1CCCCCC1`, the Activity [1] is reported as 136%.
In the case of `CCCCCCCC/C=C\CCCCCCCC(=O)NCCCC`, the Activity [1] is reported as 138%.
Work on `CCCCCCCC/C=C\CCCCCCCC(=O)Nc1ccc(Oc2ccccc2)cc1` yielded an Activity [1] of 145%.
`CCCCCCCC/C=C\CCCCCCCC(=O)Nc1ccccc1` showed an Activity [1] of 159%.
Work on `CCCCCCCC/C=C\CCCCCCCC(=O)Nc1ccc(C(C)(C)C)cc1` yielded an Activity [1] of 68%.
With `CCCCC/C=C\C/C=C\C/C=C\C/C=C\CCCC(=O)Nc1ccc(O)cc1` the Activity ([2]; DDE = dose-dependent effect) was “Dde”, the Activity [3] was “Active” and the Activity [1] was 219%. For the same compound, the Activity (HEK-293T) was “Toxic”.
For `CCCCCCCC/C=C\CCCCCCCC(=O)Nc1ccc(C(C)=O)cc1`, the Activity [2] was “Active”, the Activity [3] was “Active” and the Activity [1] was 241%. For the same compound, the Activity (HEK-293T) was “Non-Toxic”.
For `CCCCCCCC/C=C\CCCCCCCC(=O)N[C@H]1CC[C@H](C)CC1`, the Activity [1] was 118%.
`CCCCCCCC/C=C\CCCCCCCC(=O)NCCC` was tested, and the Activity [2] was “Active”, the Activity [3] was “Active” and the Activity [1] was 154%. For the same compound, the Activity (HEK-293T) was “Toxic”.
`CCCCCCCC/C=C\CCCCCCCC(=O)NCCCCC` showed an Activity [1] of 124%.
With `CCCCCCCC/C=C\CCCCCCCC(=O)NC` the Activity [1] was 132%.
Compound `CCCCCCCC/C=C\CCCCCCCC(=O)NCc1ccc(C)cc1` has an Activity [1] of 167%.
For `CCCCCCCC/C=C\CCCCCCCC(=O)Nc1ccc(O)cc1`, the Activity [1] was 247%.
`CCCCCCCC/C=C\CCCCCCCC(=O)NCc1ccccc1C` gave an Activity [1] of 107%.
In the case of `CCCCCCCC/C=C\CCCCCCCC(=O)NC1CCCC1`, the Activity [1] is reported as 218%.
In the case of `CCCCCCCC/C=C\CCCCCCCC(=O)NCc1ccc(O)cc1`, the Activity [2] is reported as “Active”, the Activity [3] is reported as “Active” and the Activity [1] is reported as 361%. The Activity (HEK-293T) was “Toxic”.
With `CCCCCCCC/C=C\CCCCCCCC(=O)NCc1ccc(OC)cc1` the Activity [1] was 116%.
Work on `CCCCCCCC/C=C\CCCCCCCC(=O)NC1CCCCC1` yielded an Activity [1] of 204%.
Compound `CCCCCCCC/C=C\CCCCCCCC(=O)NC1CCC1` has an Activity [1] of 202%.
